Paper PMC4134498 (British Journal of Cancer, 2014)
Entries after “also recorded” stand apart in the source; their conditions may differ.

Tests used:
[1] = Plasma pharmacokinetics of olaparib alone and with PLD; assay type: in vivo, patients; details: for AUC(0-t): olaparib AUC0–10 h, Day 1 alone; for AUC(0-t) / Cmax: mean±s.d.; for Cmax: olaparib Cmax, Day 2+PLD
advanced solid tumours = experiment: Preliminary efficacy: best objective response, RECIST v1.0; assay type: in vivo, patients
In short: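 Patients with advanced solid tumours took oral PARP inhibitor capsules bid, 50–400 mg, on days 1–7 (intermittent) or days 1–28 (continuous) of 28-day cycles, plus liposomal anthracycline 40 mg m−2 on day 1, for up to 6 combination cycles. Site investigators scored objective response by RECIST v1.0. Analyses ran by tumour type and gBRCA status, and for ovarian cancer by platinum sensitivity (progression-free interval ⩾6 months), retrospectively.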

[2] = ref Fong et al, 2009; cited from earlier work
[3] = test system: platinum-sensitive, relapsed, high-grade serous ovarian cancer; details: olaparib maintenance, ref Ledermann et al, 2012, cited from earlier work
[4] = continuous dosing, ref Mateo et al, 2013; cited from earlier work
[5] = ovarian cancer patients, all cohorts + PLD 40 mg m^−2, Total (n=26)
[6] = ovarian cancer patients, olaparib 50 mg bid 7 day + PLD 40 mg m^−2 (n=3)
[7] = ovarian cancer patients, olaparib 100 mg bid 7 day + PLD 40 mg m^−2 (n=2)
[8] = ovarian cancer patients, olaparib 100 mg bid 28 day + PLD 40 mg m^−2 (n=2)
[9] = ovarian cancer patients, olaparib 200 mg bid 7 day + PLD 40 mg m^−2 (n=2)
[10] = ovarian cancer patients, olaparib 200 mg bid 28 day + PLD 40 mg m^−2 (n=3)
[11] = ovarian cancer patients, olaparib 400 mg bid 7 day + PLD 40 mg m^−2 (n=8)
[12] = ovarian cancer patients, olaparib 400 mg bid 28 day + PLD 40 mg m^−2 (n=8)
[13] = overall population, all cohorts + PLD 40 mg m^−2, Total (n=42)
[14] = overall population, olaparib 50 mg bid 7 day + PLD 40 mg m^−2 (n=3)
[15] = overall population, olaparib 100 mg bid 7 day + PLD 40 mg m^−2 (n=3)
[16] = overall population, olaparib 100 mg bid 28 day + PLD 40 mg m^−2 (n=4)
[17] = overall population, olaparib 200 mg bid 7 day + PLD 40 mg m^−2 (n=3)
[18] = overall population, olaparib 200 mg bid 28 day + PLD 40 mg m^−2 (n=7)
[19] = overall population, olaparib 400 mg bid 7 day + PLD 40 mg m^−2 (n=12)
[20] = overall population, olaparib 400 mg bid 28 day + PLD 40 mg m^−2 (n=12)

`O=C(c1cc(Cc2n[nH]c(=O)c3ccccc23)ccc1F)N1CCN(C(=O)C2CC2)CC1` [olaparib] gave a Tmax ([1]; human, plasma, oral) of 2.1 h, an AUC(0-t) ([1]; human, plasma, oral, 50 mg, olaparib 50 mg, n=3) of 8700 ± 5800 ng·h/mL and an AUC(0-t) ([1]; human, plasma, oral, 400 mg, olaparib 400 mg bid, n=11) of 25900 ± 9000 ng·h/mL. The Cmax ([1]; human, plasma, oral, olaparib 50 mg bid) was 1400 ± 700 ng/mL, the Cmax ([1]; human, plasma, oral, olaparib 100 mg bid) was 2200 ± 1000 ng/mL and the “PK interference between olaparib and PLD” value ([1]; in vivo) was “No major pharmacokinetic interference; also recorded: minor”. For the same compound, the “patients with antitumour activity” value (advanced solid tumours; continuous olaparib schedule + PLD) was 7 out of 23, the “patients with antitumour activity” value (advanced solid tumours; intermittent olaparib schedule + PLD) was 7 out of 21 and the “ORR, platinum-resistant ovarian patients with a gBRCA mutation” value (advanced solid tumours; olaparib + PLD) was 50%. The “ORR, platinum-sensitive ovarian patients with a gBRCA mutation” value (advanced solid tumours; olaparib + PLD) was 67%, the “ORR, platinum-sensitive ovarian patients with wild type or unknown gBRCA mutation status” value (advanced solid tumours; olaparib + PLD) was 100% and the “objective responses, evaluable patients with breast cancer” value (advanced solid tumours; olaparib + PLD) was 8%. The “response rate, platinum-resistant ovarian patients” value (advanced solid tumours; olaparib + PLD) was 25%, the “response rate, platinum-sensitive ovarian patients” value (advanced solid tumours; olaparib + PLD) was 71% and the “ORR, ovarian cancer subgroup” value (advanced solid tumours; olaparib + PLD, 13 out of 26) was 50%. The “ORR, overall population” value (advanced solid tumours; olaparib + PLD, 14 out of 42) was 33%, the “Ovarian cancer patients with a complete or partial objective response” value (“Ovarian cancer patients” below) (advanced solid tumours; olaparib + PLD, Platinum resistant, gBRCA Unknown) was 0/6 and the “Ovarian cancer patients” value (advanced solid tumours; olaparib + PLD, Platinum resistant, gBRCAm) was 3/6. The “Ovarian cancer patients” value (advanced solid tumours; olaparib + PLD, Platinum sensitive, gBRCA Unknown) was 1/1, the “Ovarian cancer patients” value (advanced solid tumours; olaparib + PLD, Platinum sensitive, gBRCAm) was 8/12 and the “Ovarian cancer patients” value (advanced solid tumours; olaparib + PLD, Platinum sensitive, gBRCAwt) was 1/1. For the same compound, the “response, gBRCA-mutated patients in the ovarian subgroup” value (advanced solid tumours; olaparib + PLD, eleven patients) was 61%, the “partial response (PR), evaluable patients” value (advanced solid tumours; olaparib + PLD, overall, 11 patients) was 26% and the “complete response (CR), evaluable patients” value (advanced solid tumours; olaparib + PLD, overall, three patients) was 7%. The “Best objective response: Complete response, patients” value (advanced solid tumours; [5]) was 3 (12) n (%), the “Best objective response: Partial response, patients” value (advanced solid tumours; [5]) was 10 (38) n (%) and the “Best objective response: Progressive disease, patients” value (advanced solid tumours; [5]) was 5 (19) n (%). For the same compound, the “Best objective response: Stable disease, patients” value (advanced solid tumours; [5]) was 8 (31) n (%), the “Best objective response: Complete response, patients” value (advanced solid tumours; [6]) was 1 n and the “Best objective response: Partial response, patients” value (advanced solid tumours; [6]) was 1 n. For the same compound, the “Best objective response: Progressive disease, patients” value (advanced solid tumours; [6]) was 0 n, the “Best objective response: Stable disease, patients” value (advanced solid tumours; [6]) was 1 n and the “Best objective response: Complete response, patients” value (advanced solid tumours; [7]) was 0 n. The “Best objective response: Partial response, patients” value (advanced solid tumours; [7]) was 1 n, the “Best objective response: Progressive disease, patients” value (advanced solid tumours; [7]) was 1 n and the “Best objective response: Stable disease, patients” value (advanced solid tumours; [7]) was 0 n. For the same compound, the “Best objective response: Complete response, patients” value (advanced solid tumours; [8]) was 0 n, the “Best objective response: Partial response, patients” value (advanced solid tumours; [8]) was 0 n and the “Best objective response: Progressive disease, patients” value (advanced solid tumours; [8]) was 1 n. For the same compound, the “Best objective response: Stable disease, patients” value (advanced solid tumours; [8]) was 0 n, the “Best objective response: Complete response, patients” value (advanced solid tumours; [9]) was 0 n and the “Best objective response: Partial response, patients” value (advanced solid tumours; [9]) was 1 n. For the same compound, the “Best objective response: Progressive disease, patients” value (advanced solid tumours; [9]) was 0 n, the “Best objective response: Stable disease, patients” value (advanced solid tumours; [9]) was 1 n and the “Best objective response: Complete response, patients” value (advanced solid tumours; [10]) was 0 n. The “Best objective response: Partial response, patients” value (advanced solid tumours; [10]) was 1 n, the “Best objective response: Progressive disease, patients” value (advanced solid tumours; [10]) was 0 n and the “Best objective response: Stable disease, patients” value (advanced solid tumours; [10]) was 1 n. The “Best objective response: Complete response, patients” value (advanced solid tumours; [11]) was 1 n, the “Best objective response: Partial response, patients” value (advanced solid tumours; [11]) was 2 n and the “Best objective response: Progressive disease, patients” value (advanced solid tumours; [11]) was 1 n. The “Best objective response: Stable disease, patients” value (advanced solid tumours; [11]) was 4 n, the “Best objective response: Complete response, patients” value (advanced solid tumours; [12]) was 1 n and the “Best objective response: Partial response, patients” value (advanced solid tumours; [12]) was 4 n. The “Best objective response: Progressive disease, patients” value (advanced solid tumours; [12]) was 2 n, the “Best objective response: Stable disease, patients” value (advanced solid tumours; [12]) was 1 n and the “Best objective response: Complete response, patients” value (advanced solid tumours; [13]) was 3 (7) n (%). The “Best objective response: Not evaluable/unknown, patients” value (advanced solid tumours; [13]) was 2 (5) n (%), the “Best objective response: Partial response, patients” value (advanced solid tumours; [13]) was 11 (26) n (%) and the “Best objective response: Progressive disease, patients” value (advanced solid tumours; [13]) was 13 (31) n (%). For the same compound, the “Best objective response: Stable disease, patients” value (advanced solid tumours; [13]) was 13 (31) n (%), the “Best objective response: Complete response, patients” value (advanced solid tumours; [14]) was 1 n and the “Best objective response: Not evaluable/unknown, patients” value (advanced solid tumours; [14]) was 0 n. The “Best objective response: Partial response, patients” value (advanced solid tumours; [14]) was 1 n, the “Best objective response: Progressive disease, patients” value (advanced solid tumours; [14]) was 0 n and the “Best objective response: Stable disease, patients” value (advanced solid tumours; [14]) was 1 n. The “Best objective response: Complete response, patients” value (advanced solid tumours; [15]) was 0 n, the “Best objective response: Not evaluable/unknown, patients” value (advanced solid tumours; [15]) was 0 n and the “Best objective response: Partial response, patients” value (advanced solid tumours; [15]) was 1 n. For the same compound, the “Best objective response: Progressive disease, patients” value (advanced solid tumours; [15]) was 1 n, the “Best objective response: Stable disease, patients” value (advanced solid tumours; [15]) was 1 n and the “Best objective response: Complete response, patients” value (advanced solid tumours; [16]) was 0 n. The “Best objective response: Not evaluable/unknown, patients” value (advanced solid tumours; [16]) was 0 n, the “Best objective response: Partial response, patients” value (advanced solid tumours; [16]) was 0 n and the “Best objective response: Progressive disease, patients” value (advanced solid tumours; [16]) was 2 n. The “Best objective response: Stable disease, patients” value (advanced solid tumours; [16]) was 1 n, the “Best objective response: Complete response, patients” value (advanced solid tumours; [17]) was 0 n and the “Best objective response: Not evaluable/unknown, patients” value (advanced solid tumours; [17]) was 0 n. The “Best objective response: Partial response, patients” value (advanced solid tumours; [17]) was 1 n, the “Best objective response: Progressive disease, patients” value (advanced solid tumours; [17]) was 1 n and the “Best objective response: Stable disease, patients” value (advanced solid tumours; [17]) was 1 n. The “Best objective response: Complete response, patients” value (advanced solid tumours; [18]) was 0 n, the “Best objective response: Not evaluable/unknown, patients” value (advanced solid tumours; [18]) was 1 n and the “Best objective response: Partial response, patients” value (advanced solid tumours; [18]) was 1 n. For the same compound, the “Best objective response: Progressive disease, patients” value (advanced solid tumours; [18]) was 2 n, the “Best objective response: Stable disease, patients” value (advanced solid tumours; [18]) was 2 n and the “Best objective response: Complete response, patients” value (advanced solid tumours; [19]) was 1 n. For the same compound, the “Best objective response: Not evaluable/unknown, patients” value (advanced solid tumours; [19]) was 1 n, the “Best objective response: Partial response, patients” value (advanced solid tumours; [19]) was 2 n and the “Best objective response: Progressive disease, patients” value (advanced solid tumours; [19]) was 3 n. For the same compound, the “Best objective response: Stable disease, patients” value (advanced solid tumours; [19]) was 5 n, the “Best objective response: Complete response, patients” value (advanced solid tumours; [20]) was 1 n and the “Best objective response: Not evaluable/unknown, patients” value (advanced solid tumours; [20]) was 0 n. The “Best objective response: Partial response, patients” value (advanced solid tumours; [20]) was 5 n, the “Best objective response: Progressive disease, patients” value (advanced solid tumours; [20]) was 4 n and the “Best objective response: Stable disease, patients” value (advanced solid tumours; [20]) was 2 n. The “MTD of olaparib monotherapy (capsule formulation)” value [2] was 400 mg twice daily (bid), the “PFS hazard ratio vs placebo” value ([3]; 95% CI, 0.25–0.49, P<0.00001) was 0.35 and the “median PFS” value [3] was 8.4 months. The “recommended dose of the olaparib tablet formulation” value [4] was 300 mg bid.
